Assay results: ChEMBL document CHEMBL3588757, “Structure-based design, synthesis and biological testing of piperazine-linked bis-epipodophyllotoxin etoposide analogs” (Bioorg Med Chem, 2015)

Legend:
TK-10 [1] = assay: Cytotoxicity against human TK10 cells assessed as cell growth at 50 uM by SRB assay; format: functional; conditions: read-out: Activity
U-251 [2] = assay: Cytotoxicity against human U251 cells by SRB assay; format: functional
Procedure, shortened: (§1)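 NCI-60 panel screen; 5-dose testing giving GI50 per cell line, plus a single 10 µM one-dose test. Method details not given beyond the NCI screen.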

CCRF-CEM [3] = assay: Cytotoxicity against human CCRF-CEM cells by SRB assay; format: functional
SN12C = assay: Cytotoxicity against human SN12C cells assessed as cell growth at 0.005 uM by SRB assay; format: functional; conditions: read-out: Activity
DU-145 = assay: Cytotoxicity against human DU145 cells by SRB assay; format: functional
Procedure, shortened: (§2)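 Measured in the NCI-60 human tumour cell line panel using five-dose testing. Growth was recorded at each dose for each cell line, and a GI50 was derived for each line.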

RXF 393 = assay: Cytotoxicity against human RXF393 cells assessed as cell growth at 50 uM by SRB assay; format: functional; conditions: read-out: Activity
SK-MEL-28 = assay: Cytotoxicity against human SK-MEL-28 cells by SRB assay; format: functional; procedure, shortened: as §1
RPMI-8226 = assay: Cytotoxicity against human RPMI8226 cells assessed as cell growth at 0.005 uM by SRB assay; format: functional; conditions: read-out: Activity
T47D [4] = assay: Cytotoxicity against human T47D cells assessed as cell growth at 5 uM by SRB assay; format: functional; conditions: read-out: Activity
MDA-MB-435 [5] = assay: Cytotoxicity against human MDA-MB-435 cells assessed as cell growth at 0.05 uM by SRB assay; format: functional; conditions: read-out: Activity
IGROV-1 = assay: Cytotoxicity against human IGROV1 cells assessed as cell growth at 50 uM by SRB assay; format: functional; conditions: read-out: Activity
SF-539 = assay: Cytotoxicity against human SF539 cells assessed as cell growth at 0.5 uM by SRB assay; format: functional; conditions: read-out: Activity
LOX IMVI = assay: Cytotoxicity against human LOXIMVI cells assessed as cell growth at 0.05 uM by SRB assay; format: functional; conditions: read-out: Activity
PC-3 = assay: Cytotoxicity against human PC3 cells assessed as cell growth at 5 uM by SRB assay; format: functional; conditions: read-out: Activity
HCT-116 = assay: Cytotoxicity against human HCT116 cells assessed as cell growth at 0.5 uM by SRB assay; format: functional; conditions: read-out: Activity; procedure, shortened: as §2
SW-620 = assay: Cytotoxicity against human SW620 cells assessed as cell growth at 0.05 uM by SRB assay; format: functional; conditions: read-out: Activity
TK-10 [6] = assay: Cytotoxicity against human TK10 cells assessed as cell growth at 5 uM by SRB assay; format: functional; conditions: read-out: Activity
OVCAR-4 = assay: Cytotoxicity against human OVCAR4 cells assessed as cell growth at 50 uM by SRB assay; format: functional; conditions: read-out: Activity
CCRF-CEM [7] = assay: Cytotoxicity against human CCRF-CEM cells assessed as cell growth at 5 uM by SRB assay; format: functional; conditions: read-out: Activity
UACC-257 [8] = assay: Cytotoxicity against human UACC257 cells assessed as cell growth at 50 uM by SRB assay; format: functional; conditions: read-out: Activity
HCT-15 [9] = assay: Cytotoxicity against human HCT15 cells assessed as cell growth at 5 uM by SRB assay; format: functional; conditions: read-out: Activity; procedure, shortened: as §2
HCT-15 [10] = assay: Cytotoxicity against human HCT15 cells assessed as cell growth at 50 uM by SRB assay; format: functional; conditions: read-out: Activity; procedure, shortened: as §2
BT-549 = assay: Cytotoxicity against human BT549 cells assessed as cell growth at 0.5 uM by SRB assay; format: functional; conditions: read-out: Activity
UACC-257 [11] = assay: Cytotoxicity against human UACC257 cells by SRB assay; format: functional; procedure, shortened: as §1
K562 = assay: Cytotoxicity against human K562 cells assessed as cell growth inhibition after 72 hrs by MTS assay; format: functional, cell-based; conditions: K562, 72 h
SF-295 [12] = assay: Cytotoxicity against human SF295 cells by SRB assay; format: functional; procedure, shortened: as §1
SNB-19 = assay: Cytotoxicity against human SNB19 cells assessed as cell growth at 0.05 uM by SRB assay; format: functional; conditions: read-out: Activity
SR = assay: Cytotoxicity against human SR cells assessed as cell growth at 0.5 uM by SRB assay; format: functional; conditions: read-out: Activity
OVCAR-3 = assay: Cytotoxicity against human OVCAR3 cells assessed as cell growth at 50 uM by SRB assay; format: functional; conditions: read-out: Activity
U-251 [13] = assay: Cytotoxicity against human U251 cells assessed as cell growth at 0.5 uM by SRB assay; format: functional; conditions: read-out: Activity
MOLT-4 = assay: Cytotoxicity against human MOLT4 cells assessed as cell growth at 0.05 uM by SRB assay; format: functional; conditions: read-out: Activity
CCRF-CEM [14] = assay: Cytotoxicity against human CCRF-CEM cells assessed as cell growth at 50 uM by SRB assay; format: functional; conditions: read-out: Activity
[15] = Cytotoxicity against human NCI-ADR-RES cells assessed as cell growth at 50 uM by SRB assay; format: functional; conditions: read-out: Activity
MDA-MB-435 [16] = assay: Cytotoxicity against human MDA-MB-435 cells assessed as cell growth at 0.005 uM by SRB assay; format: functional; conditions: read-out: Activity
NCI-H226 = assay: Cytotoxicity against human NCI-H226 cells assessed as cell growth at 50 uM by SRB assay; format: functional; conditions: read-out: Activity
MCF7 = assay: Cytotoxicity against human MCF7 cells assessed as cell growth at 0.05 uM by SRB assay; format: functional; conditions: read-out: Activity
SF-295 [17] = assay: Cytotoxicity against human SF295 cells assessed as cell growth at 50 uM by SRB assay; format: functional; conditions: read-out: Activity
[18] = Cytotoxicity against human Hs578T cells assessed as cell growth at 5 uM by SRB assay; format: functional; conditions: Hs-578T, read-out: Activity; procedure, shortened: as §2
MDA-MB-231 = assay: Cytotoxicity against human MDA-MB-231/ATCC cells assessed as cell growth at 0.05 uM by SRB assay; format: functional; conditions: read-out: Activity
786-0 = assay: Cytotoxicity against human 786-0 cells assessed as cell growth at 5 uM by SRB assay; format: functional; conditions: read-out: Activity
UACC-257 [19] = assay: Cytotoxicity against human UACC257 cells assessed as cell growth at 5 uM by SRB assay; format: functional; conditions: read-out: Activity
HL-60(TB) = assay: Cytotoxicity against human HL-60(TB) cells assessed as cell growth at 0.05 uM by SRB assay; format: functional; conditions: read-out: Activity; procedure, shortened: as §2
UACC-257 [20] = assay: Cytotoxicity against human UACC257 cells assessed as cell growth at 0.05 uM by SRB assay; format: functional; conditions: read-out: Activity
T47D [21] = assay: Cytotoxicity against human T47D cells assessed as cell growth at 0.5 uM by SRB assay; format: functional; conditions: read-out: Activity
[22] = read-out: LC50 (the source's name)
[23] = read-out: pLC50 (the source's name) (converted)

## COc1cc([C@@H]2c3cc4c(cc3[C@@H](NC(=O)CN3CCN(CCCCCCN5CCN(CC(=O)N[C@@H]6c7cc8c(cc7[C@@H](c7cc(OC)c(O)c(OC)c7)[C@H]7C(=O)OC[C@@H]76)OCO8)CC5)CC3)[C@H]3COC(=O)[C@H]23)OCO4)cc(OC)c1O
TK-10 [1]
  growth at 50 µM: 63%
U-251 [2]; read-out: GI50
  GI50: 1.56 µM
U-251 [2]; [22]
  CC50: > 50 µM
U-251 [2]; read-out: TGI
  TGI: 25.1 µM
U-251 [2]; read-out: pGI50 (converted)
  GI50: 1.55 µM
U-251 [2]; [23]
  CC50: > 50.1 µM
U-251 [2]; read-out: pTGI (converted)
  TGI: 25.1 µM
CCRF-CEM [3]; read-out: GI50
  GI50: 0.253 µM
CCRF-CEM [3]; [22]
  CC50: > 50 µM
CCRF-CEM [3]; read-out: TGI
  TGI: > 50 µM
CCRF-CEM [3]; read-out: pGI50 (converted)
  GI50: 0.251 µM
CCRF-CEM [3]; [23]
  CC50: > 50.1 µM
CCRF-CEM [3]; read-out: pTGI
  TGI: > 50.1 µM
SN12C
  growth at 0.005 µM: 96%
DU-145; read-out: GI50
  GI50: 1.66 µM
DU-145; [22]
  CC50: > 50 µM
DU-145; read-out: TGI
  TGI: > 50 µM
DU-145; read-out: pGI50 (converted)
  GI50: 1.66 µM
DU-145; [23]
  CC50: > 50.1 µM
DU-145; read-out: pTGI (converted)
  TGI: > 50.1 µM
RXF 393
  growth at 50 µM: 7%
SK-MEL-28; read-out: GI50
  GI50: 6.52 µM
SK-MEL-28; [22]
  CC50: > 50 µM
SK-MEL-28; read-out: TGI
  TGI: > 50 µM
SK-MEL-28; read-out: pGI50 (converted)
  GI50: 6.46 µM
SK-MEL-28; [23]
  CC50: > 50.1 µM
SK-MEL-28; read-out: pTGI (converted)
  TGI: > 50.1 µM
RPMI-8226
  growth at 0.005 µM: 102%
T47D [4]
  growth at 5 µM: 31%
MDA-MB-435 [5]
  growth at 0.05 µM: 96%
IGROV-1
  growth at 50 µM: 47%
SF-539
  growth at 0.5 µM: 71%
LOX IMVI
  growth at 0.05 µM: 88%
PC-3
  growth at 5 µM: 54%
HCT-116
  growth at 0.5 µM: 60%
SW-620
  growth at 0.05 µM: 91%
TK-10 [6]
  growth at 5 µM: 85%
OVCAR-4
  growth at 50 µM: 21%
CCRF-CEM [7]
  growth at 5 µM: 7%
UACC-257 [8]
  growth at 50 µM: 41%
HCT-15 [9]
  growth at 5 µM: 82%
HCT-15 [10]
  growth at 50 µM: 60%
BT-549
  growth at 0.5 µM: 62%
UACC-257 [11]; read-out: GI50
  GI50: 18.9 µM
UACC-257 [11]; [22]
  CC50: > 50 µM
UACC-257 [11]; read-out: TGI
  TGI: > 50 µM
UACC-257 [11]; read-out: pGI50 (converted)
  GI50: 19.1 µM
UACC-257 [11]; [23]
  CC50: > 50.1 µM
UACC-257 [11]; read-out: pTGI (converted)
  TGI: > 50.1 µM
K562
  IC50: 0.041 µM
SF-295 [12]; read-out: GI50
  GI50: 4.92 µM
SF-295 [12]; [22]
  CC50: > 50 µM
SF-295 [12]; read-out: TGI
  TGI: > 50 µM
SF-295 [12]; read-out: pGI50 (converted)
  GI50: 4.9 µM
SF-295 [12]; [23]
  CC50: > 50.1 µM
SF-295 [12]; read-out: pTGI (converted)
  TGI: > 50.1 µM
SNB-19
  growth at 0.05 µM: 95%
SR
  growth at 0.5 µM: 22%
OVCAR-3
  growth at 50 µM: 11%
U-251 [13]
  growth at 0.5 µM: 76%
MOLT-4
  growth at 0.05 µM: 105%
CCRF-CEM [14]
  growth at 50 µM: 7%
[15]
  growth at 50 µM: 87%
MDA-MB-435 [16]
  growth at 0.005 µM: 91%
NCI-H226
  growth at 50 µM: -2%
MCF7
  growth at 0.05 µM: 77%
SF-295 [17]
  growth at 50 µM: 1%
[18]
  growth at 5 µM: 64%
MDA-MB-231
  growth at 0.05 µM: 94%
786-0
  growth at 5 µM: 40%
UACC-257 [19]
  growth at 5 µM: 62%
HL-60(TB)
  growth at 0.05 µM: 114%
UACC-257 [20]
  growth at 0.05 µM: 113%
T47D [21]
  growth at 0.5 µM: 79%
